15 compounds from ChEMBL document CHEMBL1152754, “18F-labeled flavones for in vivo imaging of beta-amyloid plaques in Alzheimer's brains” (Bioorg Med Chem, 2009) can be followed below.

The source made the active and inactive calls. The rule behind the calls is not given here.

Series [1] deals with Brain. The experiment in a line: Biodistribution in ddY mouse brain at 18.5 kBq, iv after 30 mins. Format: ADME, organism-based. Particulars: in vivo, 0.5 h. The procedure, abridged: (§1)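 Normal ddY mice (5 weeks old, 22–25 g) received 18.5 kBq of 18F-labeled agent by tail-vein injection in 100 µL saline containing 5 µL ethanol. Killed under isoflurane anesthesia at each time point; organs removed and weighed, radioactivity gamma-counted. Expressed as %ID/g, mean ± SD of 4–5 mice per interval.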

Series [2] concerns Blood. The experiment in a line: Biodistribution in ddY mouse blood at 18.5 kBq, iv after 30 mins. Format: ADME, organism-based. Particulars: in vivo, 0.5 h. An outline of the steps: as §1
Series [3] concerns Bone. Put plainly: Biodistribution in ddY mouse bone at 18.5 kBq, iv after 60 mins. Type of series: ADME, organism-based, Bone element. The following applies: in vivo, 1 h. An outline of the steps: as §1
Series [4] concerns Blood. Put plainly: Biodistribution in ddY mouse blood at 18.5 kBq, iv after 10 mins. Format: ADME, organism-based. Particulars: in vivo. An outline of the steps:
as §1

The test system of series [5] is Brain. The experiment in a line: Biodistribution in ddY mouse brain at 18.5 kBq, iv after 10 mins. The following applies: in vivo. Type of series: ADME, organism-based. The procedure, abridged: as §1
Series [6] concerns Blood. Put plainly: Biodistribution in ddY mouse blood at 18.5 kBq, iv after 2 mins. Type of series: ADME, organism-based. Particulars: in vivo. The procedure, abridged:
as §1

In series [7] the test system is Brain. The experiment in a line: Biodistribution in ddY mouse brain at 18.5 kBq, iv after 2 mins. Type of series: ADME, organism-based. Particulars: in vivo. An outline of the steps: as §1
The subject of series [8] is Blood. The experiment in a line: Biodistribution in ddY mouse blood at 18.5 kBq, iv after 60 mins. Format: ADME, organism-based. Particulars: in vivo, 1 h. An outline of the steps:
as §1

For series [9], the system named is Bone. The experiment in a line: Biodistribution in ddY mouse bone at 18.5 kBq, iv after 30 mins. Type of series: ADME, organism-based, Bone element. The following applies: in vivo, 0.5 h. The procedure, abridged:
as §1

Series [10] deals with Brain. Put plainly: Biodistribution in ddY mouse brain at 18.5 kBq, iv after 60 mins. Format: ADME, organism-based. The following applies: in vivo, 1 h. An outline of the steps: as §1
The subject of series [11] is Bone. The experiment in a line: Biodistribution in ddY mouse bone at 18.5 kBq, iv after 2 mins. Type of series: ADME, organism-based, Bone element. Particulars: in vivo. The procedure, abridged: as §1
The test system of series [12] is Bone. Put plainly: Biodistribution in ddY mouse bone at 18.5 kBq, iv after 10 mins. Type of series: ADME, organism-based, Bone element. Particulars: in vivo. The procedure, abridged: as §1
The nature of series [13]: Displacement of [125I]DMFV from amyloid beta (1 to 42) aggregates. An outline of the steps: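 Aβ(1-42) aggregated at 0.25 mg/mL in 10 mM sodium phosphate with 1 mM EDTA, pH 7.4, 37 °C for 42 h. Competition: 0.02 nM [125I]DMFV, test compound at 0.2 pM–400 µM, and aggregates in 10% EtOH, incubated 3 h at room temperature. Bound ligand collected on GF/B filters and gamma-counted. IC50 taken from displacement curves; Ki by Cheng-Prusoff using DMFV Kd 12.3 nM.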
On the technique in general: Displacement assays read how much labelled ligand stays bound in the presence of the test substance.

For the next series, the species on record is Mus musculus. Put plainly: Binding affinity to amyloid beta (1 to 42) aggregates in Tg2576 mouse brain at 100 uM by fluorescent staining method. Type of series: tissue-based. The procedure, abridged: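 Tg2576 transgenic mice (female, 20 months old) killed by decapitation under isoflurane; brains frozen in powdered dry ice and cut into 10 µm serial cryosections. Sections incubated with a 100 µM solution of fluorescent ligand in 50% ethanol, washed twice for 3 min in 50% ethanol, imaged by fluorescence microscopy (excitation 450–490 nm). Adjacent sections immunostained with anti-β-amyloid monoclonal antibody, DAB chromogen.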

`CN(C)c1ccc(-c2cc(=O)c3cc(OCCOCC[18F])ccc3o2)cc1`: the Drug uptake with Brain [1] is on record as 2 % ID/g; in the series on Blood [2], 2.5 % ID/g; in the series with Bone [3] it was 3.74 % ID/g; in the series on Blood [4] it was 2.3 % ID/g; in the series on Brain [5], 2.75 % ID/g; in the series with Blood [6] it was 2.09 % ID/g. For the same compound, the Drug uptake with Brain [7] is recorded as 3.54 % ID/g; in the series on Blood [8], 2.94 % ID/g; in the series on Bone [9], 2.42 % ID/g; in the series on Brain [10], 2.13 % ID/g; in the series with Bone [11] it was 1.13 % ID/g; in the series with Bone [12], 1.65 % ID/g.

The Ki is a dissociation constant, usually derived from enzyme kinetics or from competition with a known ligand. A low value points to a stronger hold on the target. For the compound `CN(C)c1ccc(-c2cc(=O)c3cc(F)ccc3o2)cc1`, the affinity in [13], expressed as Ki, was 73.9 nM.

Compound `CNc1ccc(-c2cc(=O)c3cc(OCCOCCF)ccc3o2)cc1` gave an inhibition constant (Ki) in series [13] of 54.5 nM.

As to `CN(C)c1ccc(-c2cc(=O)c3cc(OCCOCCOCCF)ccc3o2)cc1`, the result in the series filed under Mus musculus was Active. The affinity in series [13] corresponds to a Ki of 19.3 nM.

In [13], `Nc1ccc(-c2cc(=O)c3cc(OCCF)ccc3o2)cc1` yielded a Ki of 234 nM.

Take `CNc1ccc(-c2cc(=O)c3cc(OCCOCCOCCF)ccc3o2)cc1`: in [13], the inhibition constant (Ki) turned out to be 45.1 nM.

In the case of `CN(C)c1ccc(-c2cc(=O)c3cc(OCCOCCF)ccc3o2)cc1`, in the series listed under Mus musculus, the result was Active. The affinity in series [13], expressed as Ki, was 14.4 nM.

The compound `CNc1ccc(-c2cc(=O)c3cc(OCCF)ccc3o2)cc1` returned an inhibitory constant (Ki) in series [13] of 99 nM.

As to `Nc1ccc(-c2cc(=O)c3cc(OCCOCCOCCF)ccc3o2)cc1`, in series [13], the Ki came to 234 nM.

As for `CNc1ccc(-c2cc(=O)c3cc(F)ccc3o2)cc1`, the affinity in series [13], expressed as Ki, was 110 nM.

On to `Nc1ccc(-c2cc(=O)c3cc(OCCOCCF)ccc3o2)cc1`, for which affinity in series [13] was put at a Ki of 321 nM.

The compound `Nc1ccc(-c2cc(=O)c3cc(F)ccc3o2)cc1` yielded a Ki in series [13] of 260 nM.

For the compound `CN(C)c1ccc(-c2cc(=O)c3cc(OCCF)ccc3o2)cc1`, the outcome in the series filed under Mus musculus was Active. Moreover, the affinity in series [13] corresponds to a Ki of 5.3 nM.

For `CN(C)c1ccc(-c2cc(=O)c3cc(OCCOCCOCC[18F])ccc3o2)cc1`, the Drug uptake in the series on Brain [1] was found to be 1.31 % ID/g; in the series with Blood [2], 1.4 % ID/g; with Bone [3] it was 5.21 % ID/g; with Blood [4] it was 1.5 % ID/g; with Brain [5], 2.23 % ID/g; with Blood [6], 2.35 % ID/g. For the same compound, the Drug uptake in the series on Brain [7] was 2.89 % ID/g; in the series with Blood [8] it was 1.88 % ID/g; in the series on Bone [9], 4.06 % ID/g; with Brain [10] it was 1.37 % ID/g; in the series on Bone [11], 1.53 % ID/g; with Bone [12] it was 2.38 % ID/g.

Consider `CN(C)c1ccc(-c2cc(=O)c3cc(OCC[18F])ccc3o2)cc1`, for which the Drug uptake is given as 1.89 % ID/g in the series on Brain [1]; 2.53 % ID/g with Blood [2]; 6.21 % ID/g in the series with Bone [3]; 2.71 % ID/g in the series with Blood [4]; 3.62 % ID/g in the series with Brain [5]; 2.8 % ID/g in the series on Blood [6]. Moreover, the Drug uptake is 4.17 % ID/g in the series with Brain [7]; 3.25 % ID/g in the series on Blood [8]; 4.51 % ID/g with Bone [9]; 2.19 % ID/g in the series with Brain [10]; 2.02 % ID/g with Bone [11]; 2.83 % ID/g in the series with Bone [12].
